Reference: ChEMBL document CHEMBL3745654, “N-Alkylated arylsulfonamides of (aryloxy)ethyl piperidines: 5-HT(7) receptor selectivity versus multireceptor profile” (Bioorg Med Chem, 2016)

Key:
[1] = target: D(2) dopamine receptor (Homo sapiens, UniProt P14416); assay: Displacement of [3H]-Raclopride from human dopamine D2L receptor expressed in HEK293 cells incubated for 1 hr; assay type: cell-based
How it was run: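 Membranes from HEK293 cells stably expressing human D2L receptor, with [3H]-raclopride (74.4 Ci/mmol). Buffer: Tris-HCl, EDTA, MgCl2, 120 mM NaCl, 5 mM KCl, 1.5 mM CaCl2, ascorbate. Incubation 1 h at 37 °C, then filtration. Non-specific binding defined with (+)butaclamol. Triplicates at 7–8 concentrations (10^-11 to 10^-4 M). Ki by Cheng–Prusoff.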

[2] = target: T1, 5-hydroxytryptamine receptor 1A (Homo sapiens, UniProt P08908); assay: Displacement of [3H]-8-OH-DPAT from human 5-HT1A receptor expressed in HEK293 cells incubated for 1 hr; assay type: cell-based
T1 sequence (P08908 whole entry): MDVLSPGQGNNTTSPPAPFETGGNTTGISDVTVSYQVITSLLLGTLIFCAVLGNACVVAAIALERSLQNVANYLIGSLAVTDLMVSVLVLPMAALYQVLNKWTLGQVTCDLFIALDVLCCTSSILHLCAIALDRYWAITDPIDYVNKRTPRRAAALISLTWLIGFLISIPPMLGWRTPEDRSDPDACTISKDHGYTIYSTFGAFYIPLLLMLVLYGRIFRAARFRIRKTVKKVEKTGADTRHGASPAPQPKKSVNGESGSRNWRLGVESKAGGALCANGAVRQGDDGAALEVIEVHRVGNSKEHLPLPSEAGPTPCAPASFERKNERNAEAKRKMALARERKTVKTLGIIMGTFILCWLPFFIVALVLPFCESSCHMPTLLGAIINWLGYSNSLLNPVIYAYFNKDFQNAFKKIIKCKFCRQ
How it was run: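 Membranes from HEK293 cells stably expressing human 5-HT1A receptor, with [3H]-8-OH-DPAT (187 Ci/mmol). Buffer: 50 mM Tris-HCl, 0.1 mM EDTA, 4 mM MgCl2, pargyline, 0.1% ascorbate. Incubation 1 h at room temperature, then filtration. Non-specific binding defined with 5-HT. Triplicates at 7–8 concentrations. Ki by Cheng–Prusoff.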

[3] = target: 5-hydroxytryptamine receptor 7 (Homo sapiens, UniProt P34969); assay: Displacement of [3H]-5-CT from human 5-HT7B receptor expressed in HEK293 cells incubated for 1 hr; assay type: cell-based
5-hydroxytryptamine receptor 7, sequence (P34969 whole entry): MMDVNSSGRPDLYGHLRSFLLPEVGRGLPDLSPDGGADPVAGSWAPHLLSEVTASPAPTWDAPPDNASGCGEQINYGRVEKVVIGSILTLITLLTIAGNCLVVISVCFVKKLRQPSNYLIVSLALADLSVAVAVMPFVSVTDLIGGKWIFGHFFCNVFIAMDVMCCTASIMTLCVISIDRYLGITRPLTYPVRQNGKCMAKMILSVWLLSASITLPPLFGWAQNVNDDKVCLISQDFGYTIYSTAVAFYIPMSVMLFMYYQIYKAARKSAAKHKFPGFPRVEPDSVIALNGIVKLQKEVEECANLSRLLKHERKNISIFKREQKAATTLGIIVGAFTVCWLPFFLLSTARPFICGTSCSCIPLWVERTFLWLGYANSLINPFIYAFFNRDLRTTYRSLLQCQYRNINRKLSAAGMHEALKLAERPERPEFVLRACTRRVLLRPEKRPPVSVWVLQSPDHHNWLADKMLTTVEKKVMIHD
How it was run: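 Membranes from HEK293 cells stably expressing human 5-HT7b receptor, with [3H]-5-CT (39.2 Ci/mmol). Buffer: 50 mM Tris-HCl, 4 mM MgCl2, pargyline, 0.1% ascorbate. Incubation 1 h at 37 °C, then rapid filtration and counting of filter radioactivity. Non-specific binding defined with 5-HT. Triplicates at 7–8 concentrations (10^-11 to 10^-4 M). Ki by Cheng–Prusoff.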

[4] = target: 5-hydroxytryptamine receptor 2A (Homo sapiens, UniProt P28223); assay: Displacement of [3H]-ketanserin from human 5-HT2A receptor expressed in HEK293 cells incubated for 1 hr; assay type: cell-based
5-hydroxytryptamine receptor 2A, sequence (P28223 whole entry): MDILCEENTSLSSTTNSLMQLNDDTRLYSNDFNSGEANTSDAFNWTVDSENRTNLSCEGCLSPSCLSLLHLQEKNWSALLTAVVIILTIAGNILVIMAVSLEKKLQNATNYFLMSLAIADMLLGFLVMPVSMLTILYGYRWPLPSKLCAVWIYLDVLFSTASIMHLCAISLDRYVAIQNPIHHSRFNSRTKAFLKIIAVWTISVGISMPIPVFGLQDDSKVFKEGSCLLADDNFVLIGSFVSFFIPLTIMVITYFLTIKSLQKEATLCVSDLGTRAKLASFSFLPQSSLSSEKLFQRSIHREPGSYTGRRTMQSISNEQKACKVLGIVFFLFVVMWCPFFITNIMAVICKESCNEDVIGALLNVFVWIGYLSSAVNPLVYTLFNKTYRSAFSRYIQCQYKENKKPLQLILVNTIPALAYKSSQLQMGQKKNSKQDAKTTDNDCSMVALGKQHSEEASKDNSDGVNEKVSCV
How it was run: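 Membranes from HEK293 cells stably expressing human 5-HT2A receptor, with [3H]-ketanserin (66.9 Ci/mmol). Incubation 1 h at 37 °C, then rapid filtration and counting. Triplicates at 7–8 concentrations (10^-11 to 10^-4 M). Ki by Cheng–Prusoff; means of at least three experiments.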

[5] = target: Histamine H1 receptor (Homo sapiens) (UniProt P35367); assay: Displacement of [3H]-pyrilamine from human recombinant histamine H1 receptor expressed in HEK293 cells at 1 uM after 60 mins by Scintillation counting method; assay type: cell-based
Histamine H1 receptor (Homo sapiens), sequence (P35367 whole entry): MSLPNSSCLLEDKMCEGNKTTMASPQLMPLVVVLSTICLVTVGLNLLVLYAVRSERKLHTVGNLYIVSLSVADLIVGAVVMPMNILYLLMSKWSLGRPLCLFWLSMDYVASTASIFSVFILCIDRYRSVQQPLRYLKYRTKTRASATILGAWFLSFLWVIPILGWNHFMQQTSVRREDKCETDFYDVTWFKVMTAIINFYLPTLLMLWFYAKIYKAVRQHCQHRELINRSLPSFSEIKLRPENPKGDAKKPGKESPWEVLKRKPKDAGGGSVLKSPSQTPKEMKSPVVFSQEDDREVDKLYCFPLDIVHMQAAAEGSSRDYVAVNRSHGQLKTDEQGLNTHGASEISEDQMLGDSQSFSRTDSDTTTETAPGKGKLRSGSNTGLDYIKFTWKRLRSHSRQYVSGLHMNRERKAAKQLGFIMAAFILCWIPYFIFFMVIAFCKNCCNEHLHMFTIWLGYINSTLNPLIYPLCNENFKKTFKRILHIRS

[6] = target: T2, Muscarinic acetylcholine receptor M1 (Homo sapiens) (UniProt P11229); assay: Displacement of [3H]-pirenzepine from human recombinant muscarinic M1 receptor expressed in CHO cells at 1 uM after 60 mins by Scintillation counting method; assay type: cell-based
T2 sequence (whole entry): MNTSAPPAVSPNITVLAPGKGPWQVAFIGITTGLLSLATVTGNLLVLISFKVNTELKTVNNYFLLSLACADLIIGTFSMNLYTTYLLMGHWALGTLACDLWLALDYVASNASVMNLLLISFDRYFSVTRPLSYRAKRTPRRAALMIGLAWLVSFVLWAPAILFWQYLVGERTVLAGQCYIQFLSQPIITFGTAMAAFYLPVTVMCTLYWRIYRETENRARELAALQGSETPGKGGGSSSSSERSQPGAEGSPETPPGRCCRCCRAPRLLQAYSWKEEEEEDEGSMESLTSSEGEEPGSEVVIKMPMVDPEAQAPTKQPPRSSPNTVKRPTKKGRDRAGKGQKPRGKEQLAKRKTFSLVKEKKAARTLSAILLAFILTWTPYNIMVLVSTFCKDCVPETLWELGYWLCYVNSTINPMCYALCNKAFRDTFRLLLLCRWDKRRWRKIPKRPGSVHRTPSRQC

[7] = target: Sodium-dependent serotonin transporter (Rattus norvegicus) (UniProt P31652); assay: Displacement of [3H]-citalopram from rat cerebral cortex SERT at 1 uM; assay type: tissue-based
Sodium-dependent serotonin transporter (Rattus norvegicus), sequence (P31652 whole entry): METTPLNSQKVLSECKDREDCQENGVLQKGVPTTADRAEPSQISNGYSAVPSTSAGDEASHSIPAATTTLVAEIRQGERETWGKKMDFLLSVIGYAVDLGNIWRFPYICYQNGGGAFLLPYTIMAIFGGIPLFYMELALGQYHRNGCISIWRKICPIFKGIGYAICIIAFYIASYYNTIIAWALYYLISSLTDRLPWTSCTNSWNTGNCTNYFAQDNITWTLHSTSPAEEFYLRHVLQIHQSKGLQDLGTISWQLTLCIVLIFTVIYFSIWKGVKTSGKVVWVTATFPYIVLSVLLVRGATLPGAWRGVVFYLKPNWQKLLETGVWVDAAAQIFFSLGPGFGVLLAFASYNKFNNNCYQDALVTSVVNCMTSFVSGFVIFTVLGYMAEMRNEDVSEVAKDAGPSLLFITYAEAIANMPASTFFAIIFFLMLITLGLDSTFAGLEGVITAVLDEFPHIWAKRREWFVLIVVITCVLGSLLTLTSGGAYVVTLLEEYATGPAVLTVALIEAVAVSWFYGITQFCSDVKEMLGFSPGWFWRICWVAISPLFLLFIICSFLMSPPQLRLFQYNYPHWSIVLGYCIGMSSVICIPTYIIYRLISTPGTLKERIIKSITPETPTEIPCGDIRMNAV

[8] = target: T3, 5-hydroxytryptamine receptor 2C (Homo sapiens) (UniProt P28335); assay: Displacement of [3H]-mesulergine from human recombinant serotonin 5-HT2C receptor expressed in HEK293 cells at 1 uM incubated for 120 mins by scintillation counting method; assay type: cell-based
T3 sequence (whole entry): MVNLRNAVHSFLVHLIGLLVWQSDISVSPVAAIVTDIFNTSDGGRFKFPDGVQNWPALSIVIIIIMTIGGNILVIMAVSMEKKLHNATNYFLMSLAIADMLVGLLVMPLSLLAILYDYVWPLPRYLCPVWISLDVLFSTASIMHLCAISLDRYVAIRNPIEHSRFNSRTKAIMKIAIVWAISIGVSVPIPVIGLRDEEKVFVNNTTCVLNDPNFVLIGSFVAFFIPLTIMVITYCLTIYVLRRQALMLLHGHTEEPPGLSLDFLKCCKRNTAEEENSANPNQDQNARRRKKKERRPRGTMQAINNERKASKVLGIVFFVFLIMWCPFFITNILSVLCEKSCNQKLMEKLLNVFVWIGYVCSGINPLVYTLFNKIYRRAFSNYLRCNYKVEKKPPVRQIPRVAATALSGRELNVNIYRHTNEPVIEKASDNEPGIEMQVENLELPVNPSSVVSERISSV

[9] = Half life in mouse liver microsomes at 20 uM at pH 7.4 incubated for 15 mins by UPLC/MS analysis in presence of NADPH; assay type: ADME
How it was run: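 Compound (20 µM) incubated with mouse liver microsomes (0.2 mg/ml) in 100 mM potassium phosphate, pH 7.4, 37 °C. Reaction started with NADPH-regenerating system; blank without NADPH run in parallel. Sampling at 5, 15, 30 and 60 min (some to 120 min), in duplicate. Levallorphan internal standard; UPLC/MS quantitation. t1/2 from ln % remaining vs time.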

D(2) dopamine receptor, sequence (P14416 whole entry): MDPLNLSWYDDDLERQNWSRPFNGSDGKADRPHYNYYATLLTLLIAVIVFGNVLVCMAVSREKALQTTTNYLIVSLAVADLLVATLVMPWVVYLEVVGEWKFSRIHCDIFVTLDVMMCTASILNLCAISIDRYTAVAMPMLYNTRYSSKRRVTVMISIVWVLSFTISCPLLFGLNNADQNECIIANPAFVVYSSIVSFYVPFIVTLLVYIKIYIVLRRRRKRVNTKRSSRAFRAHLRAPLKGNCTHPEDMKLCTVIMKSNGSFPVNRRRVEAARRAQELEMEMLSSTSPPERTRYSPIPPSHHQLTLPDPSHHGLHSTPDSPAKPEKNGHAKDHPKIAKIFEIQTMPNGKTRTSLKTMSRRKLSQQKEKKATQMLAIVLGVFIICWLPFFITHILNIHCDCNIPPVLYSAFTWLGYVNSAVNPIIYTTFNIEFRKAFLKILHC

Structure (SMILES) | Ki [1] | Ki [2] | Ki [3] | Ki [4] | inhibition [5] | inhibition [6] | inhibition [7] | inhibition [8] | half-life at 20 µM [9]
CN(C1CCN(CCOc2ccccc2C(C)(C)C)CC1)S(=O)(=O)c1cnn(C)c1 | 280 nM | 9630 nM | 58 nM | 557 nM | < 64% | < 17% | < 20% | < 17% | 20 min
CN(C1CCN(CCOc2ccccc2-c2ccccc2)CC1)S(=O)(=O)c1cnn(C)c1 | 35 nM | 80 nM | 7 nM | 58 nM | < 64% | < 17% | < 20% | < 17% | 26.2 min
Cn1cc(S(=O)(=O)N(CC2CC2)C2CCN(CCOc3ccccc3-c3ccccc3)CC2)cn1 | 16 nM | 159 nM | 10 nM | 30 nM | < 64% | < 17% | < 20% | < 17% | 62 min
Cn1cc(S(=O)(=O)N(CC2CC2)C2CCN(CCOc3ccccc3C(C)(C)C)CC2)cn1 | 230 nM | 17800 nM | 49 nM | 1480 nM | < 64% | < 17% | < 20% | < 17% | 44.5 min
